Assay results reported in ChEMBL document CHEMBL2146445, “Discovery of BIIB042, a Potent, Selective, and Orally Bioavailable γ-Secretase Modulator” (ACS Med Chem Lett, 2011).
Activity calls are given as the source filed them. The rule behind the calls is not given here.

Legend:
[1] = molecular target: Voltage-gated inwardly rectifying potassium channel KCNH2 (Homo sapiens, UniProt Q12809); test: Inhibition of human ERG by patch clamp assay
Summary of the method: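 hERG was tested in an automated FastPatch patch-clamp assay, giving an EC50 readout.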

[2] = Modulation of gamma-secretase in CHO cells overexpressing APP V717 mutant assessed as reduction in amyloid beta42 level after 17 hrs by ELISA; assay type: cell-based; details: Cricetulus griseus
Summary of the method: (§1)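 CHO cells overexpressing APP V717F; Aβ42, Aβ40 and Aβ38 quantified together in each well by multiplex Aβ ELISA. EC50 is the mean of at least two determinations.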

Plasma = test: Plasma concentration in CF1 mouse at 10 mg/kg, po; assay type: ADME, organism-based; design: dose 10 mg/kg, route oral; details: in vivo
Summary of the method: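 Wild-type (CF-1) mice given compound orally as a solution in ethanol:propylene glycol:10% solutol (1:1:8). Animals sacrificed 4 h post-dose; brain and plasma collected for drug exposure and Aβ levels.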

Brain = test: Drug uptake in CF1 mouse brain at 10 mg/kg, po; assay type: ADME, organism-based; design: dose 10 mg/kg, route oral; details: in vivo, read-out: Drug uptake
Summary of the method: (§2)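 Wild-type CF-1 mice received a single oral dose as a solution in ethanol:propylene glycol:10% solutol (1:1:8). Animals were sacrificed 4 h after dosing. Brain and plasma were collected for drug concentration and Aβ levels. Aβ change was expressed relative to vehicle-treated controls.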

CHO = test: Modulation of gamma-secretase in CHO cells overexpressing APP V717 mutant assessed as effect on amyloid beta40 level after 17 hrs by ELISA; assay type: cell-based; details: Cricetulus griseus; summary of the method: as §1
[3] = Modulation of gamma-secretase in CHO cells overexpressing APP V717 mutant assessed as increase in amyloid beta38 level after 17 hrs by ELISA; assay type: cell-based; details: Cricetulus griseus; summary of the method: as §1
Mus musculus = test: Antialzheimer activity in CF1 mouse assessed as reduction in amyloid beta 42 level in brain at 10 mg/kg, po; assay type: functional; design: scale not given: the % may be the effect or the level left; summary of the method: as §2

Chain of Voltage-gated inwardly rectifying potassium channel KCNH2 (Q12809 whole entry): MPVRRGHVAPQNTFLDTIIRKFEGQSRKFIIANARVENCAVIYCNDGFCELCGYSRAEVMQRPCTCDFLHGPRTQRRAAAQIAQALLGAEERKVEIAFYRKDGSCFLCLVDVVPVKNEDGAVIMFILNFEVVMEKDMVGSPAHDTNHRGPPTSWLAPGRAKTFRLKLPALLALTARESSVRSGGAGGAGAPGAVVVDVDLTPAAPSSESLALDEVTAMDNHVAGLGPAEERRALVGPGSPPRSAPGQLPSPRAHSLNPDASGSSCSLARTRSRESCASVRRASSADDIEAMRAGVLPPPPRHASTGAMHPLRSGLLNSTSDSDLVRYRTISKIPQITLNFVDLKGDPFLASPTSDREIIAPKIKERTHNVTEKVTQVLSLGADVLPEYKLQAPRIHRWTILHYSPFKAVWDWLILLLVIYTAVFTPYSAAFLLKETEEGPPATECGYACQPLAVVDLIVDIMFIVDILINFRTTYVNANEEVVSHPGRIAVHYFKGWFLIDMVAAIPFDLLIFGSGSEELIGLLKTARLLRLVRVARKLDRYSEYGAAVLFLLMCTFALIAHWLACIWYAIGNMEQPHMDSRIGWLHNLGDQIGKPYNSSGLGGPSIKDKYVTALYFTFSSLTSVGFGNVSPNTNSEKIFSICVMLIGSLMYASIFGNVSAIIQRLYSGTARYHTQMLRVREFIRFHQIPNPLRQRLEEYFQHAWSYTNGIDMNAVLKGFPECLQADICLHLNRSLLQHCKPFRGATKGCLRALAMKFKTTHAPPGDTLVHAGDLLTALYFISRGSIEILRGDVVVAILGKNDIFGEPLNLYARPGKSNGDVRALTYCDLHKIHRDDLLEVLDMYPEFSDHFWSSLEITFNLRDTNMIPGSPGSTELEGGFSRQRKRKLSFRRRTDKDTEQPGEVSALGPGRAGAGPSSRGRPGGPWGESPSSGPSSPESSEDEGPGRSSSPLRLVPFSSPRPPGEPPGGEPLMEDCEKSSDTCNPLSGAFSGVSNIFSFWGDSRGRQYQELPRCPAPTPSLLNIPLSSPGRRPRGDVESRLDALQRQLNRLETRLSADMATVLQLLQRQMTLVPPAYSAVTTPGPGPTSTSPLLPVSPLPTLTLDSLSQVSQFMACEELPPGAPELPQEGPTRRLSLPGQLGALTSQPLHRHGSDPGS

## CC1CCN([C@@H](c2ccc(F)cc2)c2ccc([C@H](C)C(=O)O)cc2-c2ccc(C(F)(F)F)cc2)CC1
[1]
  EC50: 4600 nM
[2]
  EC50: 150 nM
Plasma
  concentration: 7.4 µM
Brain
  concentration: 6.6 µM
CHO
  Activity: inactive
[3]
  EC50: 110 nM
Mus musculus
  Activity: 38%
